Molecular target: Sigma 2 receptor
Test: Inhibition of [3H]-DTG binding to sigma-2 receptor of rat liver membranes with 1 uM dextrallorphan
Assay type: cell membranes, Membrane
Outline: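 Rat liver membranes (150-200 µg protein) incubated with 5 nM [3H]DTG plus 1 µM dextrallorphan to mask sigma-1 sites, in 50 mM Tris-HCl pH 8.0, 120 min at 25 °C. […] Filtration assay. IC50 from curve fitting, converted to Ki via Cheng-Prusoff. Two or three experiments, each in duplicate.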

Row | Structure (SMILES) | Ki [nM]
1 | O=S(=O)(NCCN1CCCCCC1)c1ccc(Br)cc1 | 198
2 | COc1ccc(S(=O)(=O)N(C)CCN2CCCCCC2)cc1I | 337
3 | O=S(=O)(NCCN1CCCC1)c1ccc(I)cc1 | 1000
4 | COc1ccc(S(=O)(=O)NCCN2CCCCC2)cc1I | 449
5 | CN(CCN1CCCCCC1)S(=O)(=O)c1ccc(I)cc1 | 23.5
6 | O=S(=O)(NCCN1CCCCC1)c1ccc(I)cc1 | 206
7 | O=S(=O)(NCCN1CCCC1)c1ccc(Br)cc1 | 1490

More lines, in order of falling Ki, values ahead:

Row | Ki [nM] | Structure (SMILES)
8 | 2830 | CCN(CC)CCNS(=O)(=O)c1ccc(Br)cc1
9 | 2390 | CCN(CC)CCNS(=O)(=O)c1ccc(I)cc1
10 | 459 | O=S(=O)(NCCN1CCCCC1)c1ccc(Br)cc1
11 | 189 | O=S(=O)(NCCN1CCCCCC1)c1ccc(I)cc1
12 | 44.4 | CN(CCN1CCCCCC1)S(=O)(=O)c1ccc(Br)cc1

From ChEMBL document CHEMBL1131008, “Substituted halogenated arylsulfonamides: a new class of sigma receptor binding tumor imaging agents” (J Med Chem, 1998)
